Active and inactive are the calls of the source. The calls are words filed in the database; no cut-off is given here.
Tests used:
A549 = assay: Antiproliferative activity against human A549 cells incubated for 72 hrs by CCK8 cells; type: functional, cell-based; conditions: A549, 72 h
Procedure, shortened: (§1)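 CCK-8 proliferation assay. 10,000 cells per well were preincubated 24 h at 37 °C with 5% CO2, then given compound dissolved in DMSO and incubated 72 h. CCK-8 was added for 4 h and absorbance read at 450 nm. IC50 was taken from dose-response curves as mean ± SEM of at least three independent experiments, with paclitaxel as positive control. HepG2 and L-O2 were grown in DMEM/10% FBS; A549 and RPMI-8226 in RPMI 1640/10% FBS.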

PLC-PRF-5 [1] = assay: Antiproliferative activity against human PLC/PRF/5 cells incubated for 72 hrs by CCK8 cells; type: functional, cell-based; conditions: PLC-PRF-5, 72 h
L02 = assay: Cytotoxicity against human LO2 cells incubated for 72 hrs by CCK8 cells; type: cell-based; conditions: L02, 72 h; procedure, shortened: as §1
PLC-PRF-5 [2] = assay: Inhibition of colony formation in human PLC/PRF/5 cells at 0.5 uM incubated for 10 days by crystal violet staining based microscopic method relative to control; type: functional; conditions: PLC-PRF-5, 240 h
Procedure, shortened: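 Five hundred cells plated per 30 mm dish and left 12 h. Medium with compound was added (0, 0.1, 0.5, 1 µM) or DMSO as negative control, and cells grew 10 days. Colonies were fixed in methanol 15 min, stained with 0.1% crystal violet 15 min, photographed and counted. Colony size was checked by microscope. Relative colony number is mean ± SD of ≥3 independent experiments.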

PLC-PRF-5 [3] = assay: Induction of cell cycle arrest in human PLC/PRF/5 cells assessed as accumulation at S phase at 0.25 uM incubated for 24 hrs by PI staining based flow cytometric analysis (reference value: 42.03%); type: functional
PLC-PRF-5 [4] = assay: Induction of cell cycle arrest in human PLC/PRF/5 cells assessed as accumulation at G2 phase at 0.5 uM incubated for 24 hrs by PI staining based flow cytometric analysis (reference value: 18.05%); type: functional
PLC-PRF-5 [5] = assay: Induction of cell cycle arrest in human PLC/PRF/5 cells assessed as accumulation at G1 phase at 1 uM incubated for 24 hrs by PI staining based flow cytometric analysis (reference value: 34.78%); type: functional
HepG2 [6] = assay: Induction of cell cycle arrest in human HepG2 cells assessed as accumulation at G1 phase at 0.25 uM incubated for 24 hrs by PI staining based flow cytometric analysis (reference value: 37.06%); type: functional
HepG2 [7] = assay: Induction of cell cycle arrest in human HepG2 cells assessed as accumulation at S phase at 0.25 uM incubated for 24 hrs by PI staining based flow cytometric analysis (reference value: 35.46%); type: functional
HepG2 [8] = assay: Induction of cell cycle arrest in human HepG2 cells assessed as accumulation at G1 phase at 1 uM incubated for 24 hrs by PI staining based flow cytometric analysis (reference value: 37.06%); type: functional
HepG2 [9] = assay: Induction of apoptosis in human HepG2 cells assessed as shrunken chromatin at 0.25 to 1 uM incubated for 24 hrs by Hoechst 33258 dye based fluorescence microscopic method; type: functional, cell-based
Procedure, shortened: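 About 2 × 10^4 cells per well were plated overnight and treated 24 h with 0, 0.25, 0.5 or 1 µM compound. Cells were fixed in 4% paraformaldehyde for 30 min at room temperature, stained with 20 µg/mL Hoechst 33258 for 20 min at 37 °C, and imaged by fluorescence microscopy.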

PLC-PRF-5 [10] = assay: Induction of apoptosis in human PLC/PRF/5 cells assessed as early apoptotic cells at 0.25 uM incubated for 24 hrs by annexin V staining based cell counting method (reference value: 5.65%); type: functional
PLC-PRF-5 [11] = assay: Induction of apoptosis in human PLC/PRF/5 cells assessed as necrotic cells at 0.25 uM incubated for 24 hrs by annexin V staining based cell counting method (reference value: 0.59%); type: functional
PLC-PRF-5 [12] = assay: Induction of apoptosis in human PLC/PRF/5 cells assessed as necrotic cells at 1 uM incubated for 24 hrs by annexin V staining based cell counting method (reference value: 0.59%); type: functional
HepG2 [13] = assay: Induction of apoptosis in human HepG2 cells assessed as early apoptotic cells at 0.25 uM incubated for 24 hrs by annexin V staining based cell counting method (reference value: 3.60%); type: functional
HepG2 [14] = assay: Induction of apoptosis in human HepG2 cells assessed as late apoptotic cells at 0.25 uM incubated for 24 hrs by annexin V staining based cell counting method (reference value: 5.65%); type: functional
HepG2 [15] = assay: Induction of apoptosis in human HepG2 cells assessed as necrotic cells at 0.25 uM incubated for 24 hrs by annexin V staining based cell counting method (reference value: 3.40%); type: functional
HepG2 [16] = assay: Induction of apoptosis in human HepG2 cells assessed as live cells at 0.5 uM incubated for 24 hrs by annexin V staining based cell counting method (reference value: 87.35%); type: functional
HepG2 [17] = assay: Induction of apoptosis in human HepG2 cells assessed as early apoptotic cells at 0.5 uM incubated for 24 hrs by annexin V staining based cell counting method (reference value: 3.60%); type: functional
HepG2 [18] = assay: Induction of apoptosis in human HepG2 cells assessed as late apoptotic cells at 0.5 uM incubated for 24 hrs by annexin V staining based cell counting method (reference value: 5.65%); type: functional
HepG2 [19] = assay: Induction of apoptosis in human HepG2 cells assessed as late apoptotic cells at 1 uM incubated for 24 hrs by annexin V staining based cell counting method (reference value: 5.65%); type: functional
HepG2 [20] = assay: Induction of apoptosis in human HepG2 cells assessed as necrotic cells at 1 uM incubated for 24 hrs by annexin V staining based cell counting method (reference value: 3.40%); type: functional
HepG2 [21] = assay: Induction of apoptosis in human HepG2 cells assessed as upregulation of Bax protein expression level incubated for 24 hrs by Western blot analysis; type: functional, cell-based
Procedure, shortened: (§2)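 Cells were treated 24 h in DMEM with 0, 0.25, 0.5, 1.0 or 1.25 µM compound. Adherent and floating cells were lysed in RIPA on ice and protein measured by BCA. Equal protein was run on 7.5–12.5% SDS-PAGE and transferred to PVDF. Membranes were blocked in 5% milk/PBST, incubated with primary antibody overnight at 4 °C, and detected by ECL.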

HepG2 [22] = assay: Induction of apoptosis in human HepG2 cells assessed as upregulation of cleaved PARP protein expression level incubated for 24 hrs by Western blot analysis; type: functional, cell-based; procedure, shortened: as §2
HepG2 [23] = assay: Induction of apoptosis in human HepG2 cells assessed as change in p53 protein expression level at 0.25 to 1.25 uM incubated for 24 hrs by Western blot analysis; type: functional, cell-based; procedure, shortened: as §2
[24] = Toxicity in nude mouse xenografted with human PLC/PRF/5 cells assessed as change in body weight at 10 mg/kg, iv administrated once every 3 days for 4 weeks; type: organism-based; conditions: in vivo
Procedure, shortened: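 Nude mice were inoculated subcutaneously in the right forelimb with 2 × 10⁷ PLC/PRF/5 cells in 0.2 mL saline. At about 120 mm³, mice were randomized into 3 groups of 6. Dosing was i.v. once every three days for 4 weeks, with vehicle 10% N-methylpyrrolidone/12% Tween-80/78% saline. Body weight was recorded daily.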

PLC-PRF-5 [25] = assay: Inhibition of colony formation in human PLC/PRF/5 cells assessed as decrease in colony size at 0.1 to 1 uM incubated for 10 days by crystal violet staining based microscopic method

C=C1C(=O)[C@]23[C@H](OC(=O)/C=C/c4ccc(OC)cc4)[C@H]1CC[C@H]2[C@@]12CO[C@]3(O)[C@@H](O)[C@@H]1C(C)(C)CC[C@@H]2O showed an IC50 (A549) of 12 µM, an IC50 (PLC-PRF-5 [1]) of 0.78 µM and an IC50 (L02) of 1.47 µM. The inhibition at 0.5 µM (PLC-PRF-5 [2]) was 100%, the Activity (PLC-PRF-5 [3]) was 46.59% and the Activity (PLC-PRF-5 [4]) was 13.58%. The Activity (PLC-PRF-5 [5]) was 45.41%, the Activity (HepG2 [6]) was 38.04% and the Activity (HepG2 [7]) was 33.94%. The Activity (HepG2 [8]) was 42.33%, the Activity (HepG2 [9]) was “Active” and the Activity (PLC-PRF-5 [10]) was 9.43%. It also gave an Activity (PLC-PRF-5 [11]) of 0.91%, an Activity (PLC-PRF-5 [12]) of 0.45% and an Activity (HepG2 [13]) of 5.3%. The Activity (HepG2 [14]) was 5.7%, the Activity (HepG2 [15]) was 7.05% and the Activity (HepG2 [16]) was 77.75%. It also gave an Activity (HepG2 [17]) of 8.95%, an Activity (HepG2 [18]) of 7.55% and an Activity (HepG2 [19]) of 20.7%. The Activity (HepG2 [20]) was 4.1%, the Activity (HepG2 [21]) was “Dose-dependent effect” and the Activity (HepG2 [22]) was “Dose-dependent effect”. The Activity (HepG2 [23]) was “inactive”, the Activity [24] was “Non-Toxic” and the inhibition (PLC-PRF-5 [25]) was “Active”.

Source: ChEMBL document CHEMBL4364265, “Oridonin derivatives as potential anticancer drug candidates triggering apoptosis through mitochondrial pathway in the liver cancer cells” (Eur J Med Chem, 2019)
